Sampled rows, rich in hits. Any-hit rate of the full collection: about 2%.
Rev-erbA mod: modulators of Rev-erb alpha DNA binding, primary screen, biochemical, FITC-DNA, fluorescence polarization, uHTS; 370,000 compounds, 0.79% hits; Rev-erbα–FITC-DNA binding, 90 min; activity, % at 10 µM; AID 1259318, 2017; Nuclear receptor subfamily 1 group D member 1 (Homo sapiens), P20393;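 active means activity above about 14%, limit read from the data; passing the limit was not always enough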;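 further: 0% = DMSO wells with 35 nM protein and 100% = DMSO wells with 750 nM protein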
Target sequence (P20393 whole entry, looked up): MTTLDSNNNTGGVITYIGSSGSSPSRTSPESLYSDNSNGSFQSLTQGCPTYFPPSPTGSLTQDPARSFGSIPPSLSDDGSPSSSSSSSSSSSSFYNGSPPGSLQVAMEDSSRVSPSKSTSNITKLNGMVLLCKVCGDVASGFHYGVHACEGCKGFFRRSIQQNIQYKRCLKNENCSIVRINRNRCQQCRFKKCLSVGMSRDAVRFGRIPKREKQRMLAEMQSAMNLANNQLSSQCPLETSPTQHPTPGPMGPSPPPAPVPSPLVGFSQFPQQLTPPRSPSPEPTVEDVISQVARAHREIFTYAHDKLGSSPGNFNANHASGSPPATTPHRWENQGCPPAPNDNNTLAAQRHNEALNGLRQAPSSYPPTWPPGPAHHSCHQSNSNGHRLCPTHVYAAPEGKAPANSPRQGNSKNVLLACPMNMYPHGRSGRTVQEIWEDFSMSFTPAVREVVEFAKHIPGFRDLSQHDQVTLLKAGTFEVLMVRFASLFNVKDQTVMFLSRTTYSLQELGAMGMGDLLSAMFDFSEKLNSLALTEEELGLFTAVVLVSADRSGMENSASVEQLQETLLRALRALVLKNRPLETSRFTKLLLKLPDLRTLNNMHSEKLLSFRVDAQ
NR2E3 ag-1: inhibitors of NR2E3-RetCOR corepressor binding, primary screen, NR2E3 agonist project, biochemical, TR-FRET, GST-NR2E3, biotin-RetCOR | inhibition of corepressor binding, % at 4.78 µM | Photoreceptor-specific nuclear receptor (Homo sapiens), Q9Y5X4 | 320,000 compounds, 0.12% hits | 1536-well;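 active means percent inhibition above the cutoff of mean plus 3 SD of all tested compounds, set per screening campaign, cut at about 20% in these data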;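 further: 0% = DMSO wells and 100% = biotin wells as full block of FRET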
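Material: NR2E3–RetCOR corepressor complex / Incubation: Compound–protein incubation for 5 h at 4 °C / Dosing: compound at 4.8 µM, single dose / Detection: time-resolved FRET / Benchmarks: high control biotin, low control 0.6% DMSO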
NR2E3 ag-2: NR2E3 agonists in two-hybrid cells, primary screen, cell-based, luminescence, CHO-S, Gal4-NCOR/VP16-NR2E3; 360,000 compounds, 0.35% hits; AID 602229, 2012; inhibition of corepressor binding, % at 3.98 µM; Photoreceptor-specific nuclear receptor (Homo sapiens), Q9Y5X4; luciferase;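 active means inhibition above the mean of all tested compounds plus 3 SD, cut at about 70% in these data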;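 further: 0% = DMSO with NR2E3 transfected cells and 100% = cells lacking NR2E3 construct; higher means lower luciferase signal from less NR2E3 corepressor binding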
Neddylation inh: inhibitors of cullin neddylation, primary screen, biochemical, TR-FRET, uHTS, NAE and Ubc12; NEDD8-conjugating enzyme Ubc12 (Homo sapiens) + NEDD8-activating enzyme E1 regulatory …; calls only at 25 µM; 360,000 compounds, 0.58% hits; in the data active means inhibition above about 36%
PG9 Ab binder: binders of HIV-1 gp120 antibody PG9, primary screen, biochemical, TR-FRET. TR-FRET gp120-PG9 antibody binding. 360,000 compounds, 0.43% hits. HIV-1 gp120 / PG9 antibody interaction. inhibition, % at 6.7 µM; in the data active means inhibition above about 8.5%
An asterisk follows results filed as active; i = inactive; x = not tested or not shown; + = active, no number.

SMILES	Rev-erbA mod	NR2E3 ag-1	NR2E3 ag-2	Neddylation inh	PG9 Ab binder
Cc1ccc(N=c2oc3cc(O)ccc3cc2C(N)=O)cc1	-1.1	0.8	-93.0	+	0.0
N#Cc1nnn2c1nc(N)c1c(F)cccc12	4.3	0.3	12.8	x	2.6
O=c1c2ccccc2n(Cc2ccno2)n1[C@@H](Cc1ccccc1)Cn1cc(-c2ccc(-c3ccccc3)cc2)nn1	-1.6	x	x	x	x
O=C(CCN1CCN(c2ccccc2)CC1)N/N=C/c1ccccc1O	2.3	1.4	-8.2	+	3.4
O=C(O)c1cc(-c2ccc(/C=C3\NC(=O)N(c4ccccc4)C3=O)o2)ccc1Cl	-4.2	1.1	3.2	+	-3.1
CSc1nc(C)c2c(n1)N(c1ccc(F)cc1)CC2	16.1	0.2	-16.4	i	10.3*
Cc1ccc(C(C)C)c(OCc2ccc(C(=O)N/N=C/c3ccc(O)cc3O)cc2)c1	1.9	0.4	-35.9	+	-0.8
O=C(/C=C/c1ccc(F)cc1)NC(=S)NNC(=O)c1cnccn1	2.6	-2.7	3.8	+	-0.7
COc1cccc(C(O)c2nc(-c3cnn(C)c3)cs2)c1 (centres undefined)	-1.7	x	19.4	i	-2.0
COc1cccc(C(=O)N2CCC[C@@H]2C(=O)N2CCC[C@H]2C(=O)NCc2ccccc2)c1	-4.2	x	x	x	-0.3
Cn1c2ccccc2c2cc(/C=N/NC(=O)c3ccc(O)cc3O)ccc21	x	-0.5	-44.8	+	x
Cc1c(-c2ccc(OCCN3CCOCC3)cc2)c(=O)oc2ccc3ccccc3c12	-1.1	x	10.9	x	-0.1
O=Nc1c(O)ccc2cc(S(=O)(=O)O)ccc12	x	x	-30.3	x	x
C=C1C(=O)[C@@]23[C@H](O)C[C@@H]4C(C)(C)CC[C@H](O)[C@]4(C)[C@@H]2C[C@H](O)[C@@H]1[C@H]3O	2.8	-0.4	21.1	i	1.1
CC(=O)c1cccc(Nc2cc(C)nc3ccccc23)c1	-1.3	0.6	23.0	i	-0.3
CC[C@@]1(O)C(=O)OCc2c1cc1n(c2=O)Cc2c-1nc1cc(F)c(C)c3c1c2[C@@H](N)CC3	-3.0	x	x	x	x
COCCOC(=O)C1=C(C)NC(C)=C(C(=O)OCCOC)C1/C=C/c1ccccc1OC	3.4	0.2	3.8	+	0.1
O=C(Nc1ccc(-c2nc3ncccc3o2)cc1)c1ccc(Br)o1	22.4	-231.6	-34.0	i	41.2*
CC(C)N=C(N)/N=C(\N)Nc1ccc(Cl)cc1	-7.2	x	x	x	x
CCOC(=O)N1CCN(C(=O)c2cccn3c(=O)c4sccc4nc23)CC1	-4.1	2.5	-45.3	x	0.4
Cc1nn(-c2ccccc2)c2[nH]c(=O)cc(C(F)F)c12	0.9	-1.0	-11.2	i	-1.6
O=C(OCCN1CCN(C2CN(Cc3cn(Cc4ccccc4Cl)nn3)S(=O)(=O)C2)CC1)c1cccs1 (centres undefined)	2.2	x	x	x	x
CC1CCN(S(=O)(=O)c2ccc(C(=O)Nc3ccccc3-c3nc4ccccc4[nH]3)cc2)CC1	13.7	-2.3	5.6	x	-1.0
CCN(CC)S(=O)(=O)c1ccc(C(=O)NNC(=O)c2csc(N3CCOCC3)n2)cc1	-0.9	-0.9	1.1	i	2.6
COc1ccc2[nH]c(C(=O)N/N=C/c3ccc(O)cc3O)cc2c1	4.1	x	-40.0	+	-2.4
CCNC(=O)CCC/C=C\C[C@@H]1[C@@H](/C=C/[C@@H](O)CCc2ccccc2)[C@H](O)C[C@@H]1O	9.7	x	x	x	x
COC1=C/C(=C/c2c(O)c(C#N)c3ccccn23)C=CC1=O	10.9	-1.0	-33.7	+	-16.5
O=C1CCC(=O)c2ccc3c4c(ccc1c24)CC3	-27.5	x	11.9	+	-3.0
CN1OC[C@@H]2CN(C(=O)C(C)(C)C)[C@H](c3ccc(-c4cccnc4)cc3)C[C@@H]21	-3.1	x	-4.9	i	-0.4
Cc1ccc(-c2nn(-c3ccccc3)cc2/C=C(\C#N)c2cccc(C#N)c2)o1	x	2.9	-25.5	+	x
